Results gathered from unrelated publications.
Compare with care: the assays were run in different laboratories.
BRAF: Serine/threonine-protein kinase B-raf (BRAF, Homo sapiens, UniProt P15056)
HSP90B1: Endoplasmin (HSP90B1, Canis lupus familiaris, UniProt P41148)
SMUG1: SMUG1 (Homo sapiens, UniProt Q53HV7)
Ephx2: Bifunctional epoxide hydrolase 2 (Ephx2, Mus musculus, UniProt P34914)
Delta-aminolevulinic acid dehydratase C162A/K59N: Delta-aminolevulinic acid dehydratase (Homo sapiens, UniProt P13716, C162A/K59N)
BACE1: Beta-secretase 1 (BACE1, Homo sapiens, UniProt P56817)
RXFP3: Relaxin-3 receptor 1 (RXFP3, Homo sapiens, UniProt Q9NSD7)
ELANE: Neutrophil elastase (ELANE, Homo sapiens, UniProt P08246)
SMARCA2 bromodomain: SWI/SNF-related matrix-associated actin-dependent regulator of chromatin subfamily A member 2, bromodomain (SMARCA2, Homo sapiens, UniProt P51531)

CC(C)C[C@H](NC(=O)[C@H](Cc1ccccc1)NC(=O)[C@@H](N)Cc1ccc(O)cc1)C(=O)N[C@@H](Cc1ccccc1)C(=O)N[C@@H](CCCNC(=N)N)C(=O)N1CCC[C@H]1C(=O)N[C@@H](CCCNC(=N)N)C(=O)N[C@@H](CC(N)=O)C(N)=O — IC50 (Neuromedin-U receptor 2 (Mus musculus, UniProt Q8BZ39); ligand displacement; radioligand; cell membranes): 9e-05 µM
Cc1ccc(COc2ccc3c(c2)NC(=C(C#N)C(=O)c2ccc(Cl)cc2Cl)NC3=O)cc1 — IC50 (Cytoplasmic dynein 2 heavy chain 1 (DYNC2H1, Homo sapiens, UniProt Q8NCM8); ATPase activity; inhibitor): 11 µM
Nc1ncc(-c2nc(N3CCOCC3)nc(N3C[C@H]4CC[C@@H](C3)O4)n2)c(C(F)F)n1 — IC50 (Serine/threonine-protein kinase mTOR (MTOR, Homo sapiens, UniProt P42345); ligand displacement; TR-FRET): 0.0422 µM
COc1ccc2c(Oc3ccc4c(C(=O)Nc5ccccc5N)cccc4c3)ccnc2c1 — IC50 (BRAF; enzyme activity; inhibitor): > 0.5 µM
Cc1ccc(NC(=O)c2ccc(C)c(C(F)(F)F)c2)cc1C#Cc1nn(C2CCC(O)CC2)c2ncnc(N)c12 (stereo not shown) — IC50 (Ephrin type-B receptor 2 (EPHB2, Homo sapiens, UniProt P29323); enzyme activity; inhibitor; radiometric): 0.033 µM
CCCc1cc2cc(-n3nc(C)c4c3CC(C)(C)CC4=O)cc(N[C@H]3CC[C@H](O)CC3)c2c(=O)[nH]1 — IC50 (HSP90B1; ligand displacement; FP): > 50 µM
O=C(Nc1ccc(Cl)c(Cl)c1)N1CCC(n2c(=O)[nH]c3c(Br)cccc32)CC1 — IC50 (SMUG1; enzyme activity; inhibitor): > 100 µM
C=CC(=O)Nc1cc(Nc2nccc(-c3cn(C4CC4)c4ccccc34)n2)c(OC)cc1N(C)CCN(C)C — IC50 (Epidermal growth factor receptor (EGFR, Homo sapiens, UniProt P00533, L747S); enzyme activity; inhibitor; TR-FRET): 0.00309 µM
Oc1ccc(-c2nc(-c3ccncc3)c(-c3ccc(F)cc3)[nH]2)cc1 — IC50 (BRAF; cell-free assay; inhibitor): 1.13 µM
O=C(N/N=C/c1cccn1CCN1CCOCC1)Nc1cc2c(Nc3ccc(F)c(Cl)c3)ncnc2cc1O[C@H]1CCOC1 — IC50 (Epidermal growth factor receptor (EGFR, Homo sapiens, UniProt P00533, L858R/T790M); enzyme activity; inhibitor): 0.0167 µM
CNc1nc(C)nc(N[C@H]2CCC[C@@H](C(=O)NCc3ccc(C#N)cc3C(F)(F)F)C2)n1 — IC50 (Ephx2; enzyme activity; inhibitor): 0.004 µM
O=C(O)c1ccccc1Nc1cccc(C(F)(F)F)c1 — IC50 (Delta-aminolevulinic acid dehydratase C162A/K59N; enzyme activity; inhibitor; absorbance; pH 8; with preincubation): 2.5 µM
CC(C)(C)n1nc(-c2cnc3cc(OC4CC4)ccc3c2)c(C(N)=O)c1N — IC50 (BRAF; cell-free assay): > 10 µM
NC1=NCC(c2cccc3ccccc23)OC1 (stereo not shown) — IC50 (BACE1; enzyme activity; inhibitor; FRET; pH 5): 1100 µM
C=C(Cl)C(=O)Nc1cc(Nc2nc(Nc3cnn(C)c3)c3sccc3n2)c(OC)cc1N1CCN(C)CC1 — IC50 (Epidermal growth factor receptor (EGFR, Homo sapiens, UniProt P00533, C797S/L858R/T790M); enzyme activity; inhibitor; ELISA): > 1 µM
CC(C)C[C@H](NC(=O)[C@@H]1COCCCCCCCC(=O)N2CCC[C@H]2C(=O)N1)C(=O)[C@@]1(C)CO1 — IC50 (Proteasome Macropain subunit MB1 (PSMB5, Homo sapiens, UniProt P28074); enzyme activity; inhibitor; fluorescence): > 10 µM
O=C(Nc1ccc(-c2nc(-c3ccccc3)no2)cc1)C1CC(=O)N(Cc2cccnc2)C1 (stereo not shown) — IC50 (RXFP3; cAMP; antagonist; TR-FRET): 7.69 µM
Cc1cccc(C(=O)n2ncc(=O)c3ccccc32)c1 — IC50 (ELANE; enzyme activity; inhibitor; fluorescence): 0.056 µM
O=Cc1cc(Br)cc(Br)c1O — IC50 (Delta-aminolevulinic acid dehydratase C162A/K59N; enzyme activity; inhibitor; absorbance; pH 8; with preincubation): 22 µM
COc1ccc2c(c1)OC1Oc3cc(O)c(CC=C(C)C)c(O)c3C(=O)C21O (stereo not shown) — IC50 (BACE1; enzyme activity; inhibitor): 91 µM
O=c1oc2c(O)c(O)cc3c(=O)oc4c(O)c(O)cc1c4c23 — IC50 (DNA polymerase iota (Homo sapiens, UniProt Q9UNA4); enzyme activity; inhibitor): 0.081 µM
NCCCC[C@H](NC(=O)[C@@H]1CCCN1C(=O)[C@@H]1CSSC[C@H](NC(=O)CNC(=O)CNC(=O)CN)C(=O)N[C@@H](Cc2ccc(O)cc2)C(=O)N[C@@H](Cc2ccccc2)C(=O)N[C@@H](CCC(N)=O)C(=O)N[C@@H](CC(N)=O)C(=O)N1)C(=O)NCC(N)=O — IC50 (Vasopressin V2 receptor (AVPR2, Homo sapiens, UniProt P30518); ligand displacement; radioligand; cell membranes): 9.6 µM
O=C(Nc1ccc(-c2nc(-c3ccc(Cl)cc3)no2)cc1)C1CC(=O)N(Cc2cccnc2)C1 (stereo not shown) — IC50 (RXFP3; cAMP; antagonist; TR-FRET): 1.49 µM
O=C1N[C@H](C(=O)O)CS1 — IC50 (Hydroxycarboxylic acid receptor 2 (HCAR2, Homo sapiens, UniProt Q8TDS4); ligand displacement; radioligand; cell membranes): ~900 µM
NC(=O)N/N=C/c1ccc([N+](=O)[O-])o1 — IC50 (Delta-aminolevulinic acid dehydratase C162A/K59N; enzyme activity; inhibitor; absorbance; pH 8; with preincubation): 2.1 µM
O=C(Nc1ccn(Cc2ccc(O)cc2C(F)(F)F)n1)c1c(F)cccc1F — IC50 (Transient receptor potential cation channel subfamily V member 4 (TRPV4, Homo sapiens, UniProt Q9HBA0); ion current; inhibitor): > 10 µM
O=C(Nc1ccc(-c2nc(-c3ccc(Br)cc3)no2)cc1)C1CC(=O)N(Cc2cccnc2)C1 (stereo not shown) — IC50 (RXFP3; cAMP; antagonist; TR-FRET): 3.08 µM
Cc1c(Cl)cccc1Nc1ccccc1C(=O)O — IC50 (Delta-aminolevulinic acid dehydratase C162A/K59N; enzyme activity; inhibitor; absorbance; pH 8; with preincubation): 2.1 µM
CCn1ncc2c1-c1cnc(N)c(c1)O[C@H](C)c1cc(F)ccc1-c1nn(C)nc1C2 — IC50 (Muscle, skeletal receptor tyrosine-protein kinase (MUSK, Homo sapiens, UniProt O15146); enzyme activity; inhibitor; radiometric): 0.044 µM
O=C(Nc1ccc(Br)cc1)N1CCC(n2c(=O)[nH]c3c(Br)cccc32)CC1 — IC50 (SMUG1; enzyme activity; inhibitor): > 100 µM
Cc1ncsc1-c1ccc(CNC(=O)[C@@H]2C[C@H](O)CN2C(=O)[C@@H](NC(=O)C2(F)CC2)C(C)(C)C)c(OCCOc2ccc(CN3CCN(c4cc(-c5ccccc5O)nnc4N)CC3)cc2)c1 — IC50 (SMARCA2 bromodomain; ligand displacement; TR-FRET): 0.67 µM
Cc1cccc(C(=O)n2ncc(=O)c3cc([N+](=O)[O-])ccc32)c1 — IC50 (ELANE; enzyme activity; inhibitor; fluorescence): 0.26 µM
CC(C)(O)C1Cc2c(cc3occ(-c4ccc(O)cc4)c(=O)c3c2O)O1 (stereo not shown) — IC50 (BACE1; enzyme activity; inhibitor): > 90 µM
Cc1cccc(-c2noc(-c3ccc(NC(=O)C4CC(=O)N(Cc5cccnc5)C4)cc3)n2)c1 (stereo not shown) — IC50 (RXFP3; cAMP; antagonist; TR-FRET): 4.04 µM
CN1CCN(c2ccc(Nc3ncc4cc(C#N)c(=O)n(C5CCCC5)c4n3)cc2)CC1 — IC50 (Proto-oncogene tyrosine-protein kinase ROS (ROS1, Homo sapiens, UniProt P08922); enzyme activity; inhibitor): 2.25 µM
CC(=O)N[C@H]1CSSC[C@@H](C(=O)N[C@H](Cc2c[nH]c3ccccc23)C(N)=O)NC(=O)[C@@H](Cc2ccccc2)NC(=O)[C@H](CCCNC(=N)N)NC1=O — IC50 (Melanocortin receptor 3 (MC3R, Homo sapiens, UniProt P41968); ligand displacement; radioligand): > 5 µM
CCCS(=O)(=O)Nc1ccc(F)c(C(=O)c2c[nH]c3ncc(-c4ccc(CNC(=O)COCC(=O)NCc5ccc(-c6cnc7[nH]cc(C(=O)c8c(F)ccc(NS(=O)(=O)CCC)c8F)c7c6)cc5)cc4)cc23)c1F — IC50 (Serine/threonine-protein kinase B-raf (BRAF, Homo sapiens, UniProt P15056, Q461A/V600E); enzyme activity; inhibitor; ELISA): ~0.464 µM
COc1ccc2c(c1OCc1ccc(OC(F)(F)F)cc1)C[C@@H](C(=O)O)N(c1nc3ccc(F)cc3o1)C2 — IC50 (Type-1 angiotensin II receptor (AGTR1, Homo sapiens, UniProt P30556); ligand displacement): > 10 µM
CC(O)C(C)C(=O)N1CCC(NC(=O)Nc2ccc(OC(F)(F)F)c(F)c2)CC1 (stereo not shown) — IC50 (Ephx2; enzyme activity; inhibitor): 0.0022 µM
CCCCn1c(Sc2ccc(Cl)cc2Cl)nc2c(N)ncnc21 — IC50 (HSP90B1; ligand displacement; FP): 0.8 µM
Cc1ncsc1-c1ccc(CNC(=O)[C@@H]2C[C@@H](O)CN2C(=O)[C@@H](NC(=O)C2(F)CC2)C(C)(C)C)c(OCCOCCOCCN2CCN(c3cc(-c4ccccc4O)nnc3N)CC2)c1 — IC50 (SMARCA2 bromodomain; ligand displacement; TR-FRET): 2.4 µM
CCOC(=O)c1nn(C(=O)C2CC2)c2ccccc2c1=O — IC50 (ELANE; enzyme activity; inhibitor; fluorescence): 0.58 µM
COc1cc(NC(=O)N2CCC(n3c(=O)[nH]c4c(Br)cccc43)CC2)ccc1C — IC50 (SMUG1; enzyme activity; inhibitor): > 100 µM
CC(C)=CCCC(C)=CCc1c(O)cc2occ(-c3ccc(O)cc3)c(=O)c2c1O — IC50 (BACE1; enzyme activity; inhibitor): > 200 µM
Cc1cccc(C(=O)Oc2c(Cl)nnc3ccccc23)c1 — IC50 (ELANE; enzyme activity; inhibitor; fluorescence): 4.8 µM
[N-]=[N+]=N[C@H](CC(=O)NO)Cc1ccc(O)cc1 — IC50 (Endoplasmic reticulum aminopeptidase 2 (ERAP2, Homo sapiens, UniProt Q6P179); enzyme activity; inhibitor; fluorescence): 59 µM
